Measurements as given in ChEMBL document CHEMBL3352645, “Bioactive 6S-styryllactone constituents of Polyalthia parviflora” (J Nat Prod, 2014).
The source made the active and inactive calls. The rule behind the calls is not given here.

Assays:
Format in all cases: functional, cell-based
Neutrophil [1] = test: (§1) Antiinflammatory activity in human neutrophils assessed as inhibition of fMLP/CB-induced elastase release after 5 mins by spectrophotometry
How it was run: (§2)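 Neutrophils equilibrated with MeOSuc-Ala-Ala-Pro-Val-p-nitroanilide (100 μM) at 37 °C for 2 min, then exposed to compound 5 min. Activated with CB (0.5 μg/mL) plus FMLP (100 nM). Elastase release (azurophilic degranulation) followed as absorbance change at 405 nm; IC50 = concentration giving 50% inhibition; n = 3.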

Neutrophil [2] = test: (§3) Antiinflammatory activity in human neutrophils assessed as inhibition of fMLP/CB-induced superoxide anion generation after 5 mins by spectrophotometry
How it was run: (§4)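 Cells with 0.5 mg/mL ferricytochrome c and 1 mM Ca2+ equilibrated 37 °C for 2 min, compound added 5 min, then cytochalasin B (1 μg/mL) 3 min before FMLP (100 nM) activation for 10 min. SOD-inhibitable ferricytochrome c reduction monitored continuously at 550 nm under stirring; IC50 from 50% inhibition; n = 3.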

HepG2 = test: Cytotoxicity against human HepG2 cells after 72 hrs by MTT assay; conditions: for IC50: HepG2, 72 h
How it was run: (§5)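 Hep G2 and MDA-MB-231 plated at 1 × 10^4 cells per well in triplicate with various compound concentrations. At 72 h medium removed, MTT (0.5 mg/mL) added for 1 h at 37 °C, crystals solubilized in DMSO, absorbance at 550 nm. Doxorubicin control; IC50 as mean of triplicates.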

A549 = test: Cytotoxicity against human A549 cells after 72 hrs by MTT assay; conditions: for IC50: A549, 72 h
How it was run: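 A549 seeded at 5 × 10^3 cells per well in triplicate, exposed to various compound concentrations. After 72 h medium replaced by MTT (0.5 mg/mL), 1 h at 37 °C; formazan dissolved in DMSO, absorbance read at 550 nm. Doxorubicin control; IC50 as mean of triplicates.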

[3] = as §1; conditions: Neutrophil; how it was run: as §2
[4] = as §3; conditions: Neutrophil; how it was run: as §4
MDA-MB-231 = test: Cytotoxicity against human MDA-MB-231 cells after 72 hrs by MTT assay; conditions: for IC50: MDA-MB-231, 72 h; how it was run: as §5

What does the source list for `O=C1C=CC[C@@H]([C@H](O)[C@@H](O)c2ccccc2)O1`?
inhibition (Neutrophil [1]): inactive; inhibition (Neutrophil [2]): inactive; IC50 (HepG2): > 10 µM

Which results are given for `O=C1C=CC[C@@H]([C@@H]2O[C@H]2c2ccccc2)O1`?
IC50 (A549): > 10 µM; IC50 [3]: 19.8 µM; IC50 [4]: 21.2 µM; IC50 (HepG2): > 10 µM; IC50 (MDA-MB-231): > 10 µM

What does the source list for `O=C1C=CC[C@@H](/C=C/c2ccccc2)O1`?
IC50 (A549): > 10 µM; IC50 [3]: 15.4 µM; IC50 [4]: 8.3 µM; IC50 (HepG2): > 10 µM; IC50 (MDA-MB-231): > 10 µM

Which IC50 (A549) does the source give for `CO[C@@H](c1ccccc1)[C@H](O)[C@@H]1CC=CC(=O)O1` here?
The IC50 was > 10 µM.

What about the inhibition (Neutrophil [1]) of the same molecule?
Its inhibition is “inactive”.

What about the inhibition (Neutrophil [2]) of the same molecule?
The inhibition was “inactive”.

What about the IC50 (HepG2) of the same molecule?
Its IC50 is > 10 µM.

What about the IC50 (MDA-MB-231) of the same molecule?
Its IC50 is > 10 µM.

With `O=C1C=CC(O)[C@H](/C=C/c2ccccc2)O1` (stereo partly specified) as the molecule, how does the IC50 (A549) read?
Its IC50 is 7.9 µM.

And the IC50 [3]?
Its IC50 is 14.6 µM.

What about the IC50 [4] of the same molecule?
Its IC50 is 8.1 µM.

And the IC50 (HepG2)?
The IC50 was > 10 µM.

What about the IC50 (MDA-MB-231) of the same molecule?
Its IC50 is > 10 µM.

With `CNC(=O)c1cc(Oc2ccc(NC(=O)Nc3ccc(Cl)c(C(F)(F)F)c3)cc2)ccn1` [SORAFENIB] as the molecule, how does the IC50 [3] read?
The IC50 was 1.9 µM.

What about the IC50 [4] of the same molecule?
The IC50 was 6.3 µM.

Which IC50 (A549) does the source give for `O=C1C=CC[C@@H]([C@H](O)[C@H](Cl)c2ccccc2)O1` here?
The IC50 was > 10 µM.

And the IC50 [4]?
The IC50 was 30 µM.

And the IC50 (HepG2)?
The IC50 was > 10 µM.

What about the IC50 (MDA-MB-231) of the same molecule?
Its IC50 is > 10 µM.

What does the source list for `O=C1C[C@H]2C[C@H](O1)[C@H](O)[C@@H](c1ccccc1)O2`?
Activity (A549): inactive; inhibition (Neutrophil [1]): inactive; inhibition (Neutrophil [2]): inactive; Activity (HepG2): inactive; Activity (MDA-MB-231): inactive

For `CO[C@H](c1ccccc1)[C@@H](O)[C@@H]1CC=CC(=O)O1`, which IC50 (A549) is on record?
The IC50 was > 10 µM.

And the inhibition (Neutrophil [1])?
The inhibition was “inactive”.

And the inhibition (Neutrophil [2])?
Its inhibition is “inactive”.

And the IC50 (HepG2)?
Its IC50 is > 10 µM.

What about the IC50 (MDA-MB-231) of the same molecule?
The IC50 was > 10 µM.

Which IC50 (A549) does the source give for `O=C1C=CC[C@@H]([C@@H](O)[C@@H](O)c2ccccc2)O1` here?
The IC50 was > 10 µM.

And the inhibition (Neutrophil [1])?
The inhibition was “inactive”.

And the inhibition (Neutrophil [2])?
Its inhibition is “inactive”.

And the IC50 (HepG2)?
The IC50 was > 10 µM.

What about the IC50 (MDA-MB-231) of the same molecule?
Its IC50 is > 10 µM.

For `COc1cccc2c1C(=O)c1c(O)c3c(c(O)c1C2=O)C[C@@](O)(C(=O)CO)C[C@@H]3O[C@H]1C[C@H](N)[C@H](O)[C@H](C)O1` [DOXORUBICIN], which IC50 (A549) is on record?
Its IC50 is 0.87 µM.

And the IC50 (MDA-MB-231)?
The IC50 was 0.88 µM.

Which IC50 (A549) does the source give for `O=c1cccc(/C=C/c2ccccc2)o1` here?
The IC50 was > 10 µM.

What about the IC50 [3] of the same molecule?
The IC50 was 6.8 µM.

And the IC50 [4]?
The IC50 was 11.6 µM.

What about the IC50 (HepG2) of the same molecule?
Its IC50 is > 10 µM.

What about the IC50 (MDA-MB-231) of the same molecule?
The IC50 was > 10 µM.
